Ten molecules from ChEMBL document CHEMBL1152213, “Design, synthesis and antiviral efficacy of a series of potent chloropyridyl ester-derived SARS-CoV 3CLpro inhibitors” (Bioorg Med Chem Lett, 2008) can be followed below.

Calls of active or inactive are those of the source. The rule behind the calls is not given here.

The test system of one assay is SARS-CoV. The assay is described as follows: Antiviral activity against SARS-CoV Urbani in african green monkey Vero E6 cells assessed as cell viability after 48 hrs. It counts as functional, organism-based. The conditions noted are these: Severe acute respiratory syndrome-related coronavirus.
In assay [1] the target is Replicase polyprotein 1a (Severe acute respiratory syndrome-related coronavirus) (UniProt P0C6U8). The assay is described as follows: Inhibition of SARS 3Clpro measured by rate of reaction. In a few lines: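 Full-length authentic enzyme at 100 nM in 50 mM HEPES pH 7.5 with 1 mM DTT and 0.01 mg/mL BSA. IC50 taken from reaction rates across increasing inhibitor concentrations.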

The term IC50 denotes the concentration needed to halve the response being measured.

Take `CC(=O)N1Cc2ccccc2C[C@H]1C(=O)Oc1cncc(Cl)c1`: the IC50 in the assay with SARS-CoV was found to be 140 nM. Still for that read-out and setting: with `O=C(Oc1cncc(Cl)c1)c1ccc2c(ccn2S(=O)(=O)c2cccc([N+](=O)[O-])c2)c1` the figure was 89 nM; with `CC(C)(C)OC(=O)N[C@@H]1C(=O)N2[C@@H]1SC(C)(C)[C@@H]2C(=O)Oc1cncc(Cl)c1`, > 100000 nM; with `O=C(On1nnc2ccccc21)c1ccc2[nH]ccc2c1`, 200 nM.

On to `O=C(Oc1cncc(Cl)c1)c1ccc2[nH]ccc2c1`, for which, in the assay with SARS-CoV, the IC50 is 310 nM. In the case of `CC(=O)n1ccc2c(C(=O)Oc3cncc(Cl)c3)cccc21`, the outcome in assay [1] was inactive. The half-maximal inhibitory concentration (IC50) in the assay with SARS-CoV was determined as 1080 nM. Turning to `O=C(Oc1cncc(Cl)c1)c1ccc2cc[nH]c2c1`, in the assay with SARS-CoV, the IC50 was found to be 230 nM.

As to `O=C(Oc1cncc(Cl)c1)c1cccc2cc[nH]c12`, the IC50 in the assay on SARS-CoV was 80 nM. Same read-out and setting: with `Cc1ccc(S(=O)(=O)n2ccc3cc(C(=O)Oc4cncc(Cl)c4)ccc32)cc1` the figure was 370 nM. For `CC(=O)n1ccc2cc(C(=O)Oc3cncc(Cl)c3)ccc21`, in assay [1], the outcome was inactive. Moreover, the half-maximal inhibitory concentration (IC50) in the assay with SARS-CoV worked out at 400 nM.
